Measured values: ChEMBL document CHEMBL1138132, “Cyclic urea derivatives as potent NK1 selective antagonists. Part II: Effects of fluoro and benzylic methyl substitutions” (Bioorg Med Chem Lett, 2006)
Values after ≈ are worked out from the molar mass of the structure shown.

Columns and labels:
Substance-P receptor [1] = target: T1, Substance-P receptor (Homo sapiens, UniProt P25103); test: Displacement of [3H]-Sar-Met Substance P from recombinant human NK1 receptor in CHO cells; assay type: cell-based
T1 sequence (P25103 whole entry): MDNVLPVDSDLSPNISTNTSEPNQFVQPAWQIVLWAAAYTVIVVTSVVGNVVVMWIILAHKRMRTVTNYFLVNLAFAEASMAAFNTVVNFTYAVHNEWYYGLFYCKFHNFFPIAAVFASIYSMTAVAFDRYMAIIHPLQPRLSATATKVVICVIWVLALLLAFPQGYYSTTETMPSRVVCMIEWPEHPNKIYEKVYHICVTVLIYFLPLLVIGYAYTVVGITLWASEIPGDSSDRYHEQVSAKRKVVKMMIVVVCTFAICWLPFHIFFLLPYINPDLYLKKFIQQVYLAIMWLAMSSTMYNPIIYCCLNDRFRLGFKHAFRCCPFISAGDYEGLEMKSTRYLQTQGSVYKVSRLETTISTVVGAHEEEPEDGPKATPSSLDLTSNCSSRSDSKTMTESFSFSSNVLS
Outline: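 Membranes from CHO cells expressing recombinant human NK1 receptor; [3H]-Sar-Met Substance P radioligand at concentrations near its experimentally derived Kd. Ki calculated by Cheng–Prusoff equation; values are the average of two or three independent determinations.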

Meriones unguiculatus [2] = test: Inhibition of Mongolian gerbil foot-tapping at 2 h time point at 1 mg/kg, po; assay type: functional
Outline: (§1)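 Female Mongolian gerbils dosed orally at 1 mg/kg in 0.4% methylcellulose in distilled water at set pretreatment times (2, 4 or 6 h) before icv injection of NK1 agonist GR73632 (3 pmol in 5 µl) under anesthesia. After recovery, animals were placed in clear boxes and duration of hind-foot tapping was timed over 5 min; expressed as % inhibition.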

Meriones unguiculatus [3] = test: Inhibition of Mongolian gerbil foot-tapping at 4 hr time point at 1 mg/kg, po; assay type: functional; outline: as §1
Meriones unguiculatus [4] = test: Inhibition of Mongolian gerbil foot-tapping at 6 hr time point at 1 mg/kg, po; assay type: functional; outline: as §1
[5] = Ratio of drug level in brain against plasma in Mongolian gerbil; assay type: ADME, organism-based, Meriones unguiculatus
[6] = Oral bioavailability in rat; assay type: ADME, organism-based; conditions: in vivo
[7] = Ratio of drug level in brain against plasma in rat; assay type: ADME, organism-based
Substance-P receptor [8] = target: T1, Substance-P receptor; conditions: CHO, 3 uM
[9] = Solubility in pH 7.4 buffer; assay type: physicochemical

Ki (Substance-P receptor [1]) [nM]	Compound	inhibition in vivo at 1 mg/kg (Meriones unguiculatus [2]) [%]	inhibition in vivo at 1 mg/kg (Meriones unguiculatus [3]) [%]	inhibition in vivo at 1 mg/kg (Meriones unguiculatus [4]) [%]	also measured
41	C[C@@H](OC[C@]1(c2ccccc2)CNC(=O)N1)c1cc(C(F)(F)F)cc(C(F)(F)F)c1				
89	O=C1NC[C@](COCc2cc(C(F)(F)F)cc(C(F)(F)F)c2)(c2ccc(F)cc2)N1				
0.4	CN1CCC(N2CC(COCc3cc(C(F)(F)F)cc(C(F)(F)F)c3)(c3ccc(F)cc3)NC2=O)CC1 (stereo not drawn)	3	0		
2.7	O=C1NC[C@@](COCc2cc(C(F)(F)F)cc(C(F)(F)F)c2)(c2ccc(F)cc2)N1	22	55	51	Kp [5]: 16; bioavailability [6]: 93%
6	O=C1NC[C@@](COCc2cc(C(F)(F)F)cc(C(F)(F)F)c2)(c2ccccc2)N1	54	12		Kp [5]: 18; Kp [7]: 4
3.1	CC(C)N1C[C@@](CO[C@H](C)c2cc(C(F)(F)F)cc(C(F)(F)F)c2)(c2ccccc2)NC1=O				
	O=C1NC(COCc2cc(C(F)(F)F)cc(C(F)(F)F)c2)(c2ccc(F)cc2)CN1CCN1CCCC1 (stereo not drawn)	2	0	0	
0.9	O=C1NC(COCc2cc(C(F)(F)F)cc(C(F)(F)F)c2)(c2ccc(F)cc2)CN1C1CCNCC1 (stereo not drawn)	0	0		
0.8	CCN1C[C@@](CO[C@H](C)c2cc(C(F)(F)F)cc(C(F)(F)F)c2)(c2ccc(F)cc2)NC1=O	9	0		
0.6	C[C@@H](OC[C@@]1(c2ccccc2)CNC(=O)N1)c1cc(C(F)(F)F)cc(C(F)(F)F)c1	35	57	48	Kp [5]: 10; Kp [7]: 4.4; bioavailability [6]: 100%
0.4	C[C@@H](OC[C@@]1(c2ccc(F)cc2)CN(CC(N)=O)C(=O)N1)c1cc(C(F)(F)F)cc(C(F)(F)F)c1	14	20		
93	C[C@H](OC[C@@]1(c2ccccc2)CNC(=O)N1)c1cc(C(F)(F)F)cc(C(F)(F)F)c1				
1.5	C[C@@H](OC[C@@]1(c2ccc(F)cc2)CNC(=O)N1)c1cc(C(F)(F)F)cc(C(F)(F)F)c1	40	44	41	
	C[C@H](OC[C@]1(c2ccccc2)CNC(=O)N1)c1cc(C(F)(F)F)cc(C(F)(F)F)c1				inhibition (Substance-P receptor [8]): 22%
1.7	CCN1C[C@@](CO[C@H](C)c2cc(C(F)(F)F)cc(C(F)(F)F)c2)(c2ccccc2)NC1=O	45	46		
4.5	O=C1NCC(COCc2cc(C(F)(F)F)cc(C(F)(F)F)c2)(c2ccc(F)cc2)N1 (stereo not drawn)				
3.6	C[C@@H](OC[C@@]1(c2ccc(F)cc2)CN(C)C(=O)N1)c1cc(C(F)(F)F)cc(C(F)(F)F)c1	65	57	63	solubility [9]: 3 µM (≈ 1.39 µg/mL)
6.3	O=C1NC(COCc2cc(C(F)(F)F)cc(C(F)(F)F)c2)(c2ccc(F)cc2)CN1C1CCOCC1 (stereo not drawn)	22	0		
0.5	C[C@@H](OC[C@@]1(c2ccccc2)CN(C)C(=O)N1)c1cc(C(F)(F)F)cc(C(F)(F)F)c1	86	62	31	
